Measurements taken from ChEMBL document CHEMBL2375307, “Synthesis and identification of β-aryloxyquinoline based diversely fluorine substituted N-aryl quinolone derivatives as a new class of antimicrobial, antituberculosis and antioxidant agents” (Eur J Med Chem, 2013).
In brackets after ≈: the same amount, converted by molar mass.

Key:
[1] = test system: Bacillus subtilis; assay: Antibacterial activity against Bacillus subtilis MTCC 441 assessed as growth inhibition after overnight incubation by NCCLS broth microdilution method; type: functional
Outline: (§1)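 Broth microdilution per NCCLS in Mueller Hinton broth, compounds diluted in DMSO. Primary screen at 500, 250 and 200 µg/mL; actives retested at 100, 62.5, 50, 25 and 12.5 µg/mL. Tubes incubated overnight at 37 °C. […] Non-growing tubes subcultured overnight at 37 °C to judge bacteriostatic versus bactericidal action.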

[2] = Antioxidant activity of the compound assessed as ascorbic acid equivalent of ferric tripyridyl triazine reducing activity at 200 ug/mL after 15 mins by FRAP assay; type: functional
Outline: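 FRAP, modified Benzie and Strain method. Fe(III)-TPTZ reagent made with TPTZ in 40 mM HCl, FeCl3 solution and acetate buffer pH 3.6. 200 µL sample solution mixed with 3 mL reagent and held 15 min at 37 °C. Fe(II)-TPTZ read at 593 nm against an ascorbic acid standard, expressed as ascorbic acid equivalents (mmol/100 g compound).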

[3] = test system: Aspergillus fumigatus; assay: Antifungal activity against Aspergillus fumigatus MTCC 3008 assessed as growth inhibition after overnight incubation by NCCLS broth microdilution method; type: functional; outline: as §1
[4] = test system: Vibrio cholerae; assay: Antibacterial activity against Vibrio cholerae MTCC 3906 assessed as growth inhibition after overnight incubation by NCCLS broth microdilution method; type: functional
[5] = test system: Mycobacterium tuberculosis; assay: Antitubercular activity against Mycobacterium tuberculosis H37Rv assessed as growth inhibition at 250 ug/mL after 12 to 28 days by Lowenstein-Jensen method relative to control; type: functional; conditions: read-out: GI
Outline: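 Modified Lowenstein-Jensen method. Compound at 250 in DMSO added to liquid L-J medium, then sterilized by inspissation and incubated 24 h at 37 °C. Streaked with H37Rv harvested in 0.85% saline (5 × 10⁴ bacilli/tube) and incubated at 37 °C. Colonies read at 12, 22 and 28 days versus drug-free control; no colonies or <20 colonies scored as inhibition.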

[6] = test system: Salmonella typhi; assay: Antibacterial activity against Salmonella typhi MTCC 98 assessed as growth inhibition after overnight incubation by NCCLS broth microdilution method; type: functional, Salmonella enterica subsp. enterica serovar Typhi; conditions: Salmonella enterica
[7] = test system: Clostridium tetani; assay: Antibacterial activity against Clostridium tetani MTCC 449 assessed as growth inhibition after overnight incubation by NCCLS broth microdilution method; type: functional
[8] = test system: Escherichia coli; assay: Antibacterial activity against Escherichia coli MTCC 443 assessed as growth inhibition after overnight incubation by NCCLS broth microdilution method; type: functional; outline: as §1
[9] = test system: Candida albicans; assay: Antifungal activity against Candida albicans MTCC 227 assessed as growth inhibition after overnight incubation by NCCLS broth microdilution method; type: functional; outline: as §1
[10] = test system: Streptococcus pneumoniae; assay: Antibacterial activity against Streptococcus pneumoniae MTCC 1936 assessed as growth inhibition after overnight incubation by NCCLS broth microdilution method; type: functional; outline: as §1

| Compound | MIC [1] [µg/mL] | Activity [2] [equiv] | MIC [3] [µg/mL] | MIC [4] [µg/mL] | inhibition of growth at 250 µg/mL [5] [%] | MIC [6] [µg/mL] | MIC [7] [µg/mL] | MIC [8] [µg/mL] | MIC [9] [µg/mL] | MIC [10] [µg/mL] |
| --- | --- | --- | --- | --- | --- | --- | --- | --- | --- | --- |
| CC1(C)CC(=O)C2=C(C1)N(c1ccc(F)c(F)c1)C(N)=C(C#N)C2c1cc2ccccc2nc1Oc1ccc(C#N)cc1 (stereo unspecified) | 200 (≈ 349 µM) | 19.6 | 500 (≈ 872 µM) | 100 (≈ 174 µM) | 64 | 200 (≈ 349 µM) | 100 (≈ 174 µM) | 125 (≈ 218 µM) | 500 (≈ 872 µM) | 200 (≈ 349 µM) |
| CC1(C)CC(=O)C2=C(C1)N(c1ccc(F)c(F)c1)C(N)=C(C#N)C2c1cc2cc(Cl)ccc2nc1Oc1ccc(C#N)cc1 (stereo unspecified) | 200 (≈ 329 µM) | 3.36 | 500 (≈ 822 µM) | 250 (≈ 411 µM) | 84 | 200 (≈ 329 µM) | 125 (≈ 206 µM) | 125 (≈ 206 µM) | 500 (≈ 822 µM) | 100 (≈ 164 µM) |
| N#CC1=C(N)N(c2cc(F)ccc2F)C2=C(C(=O)CCC2)C1c1cc2ccccc2nc1Oc1ccc(C#N)cc1 (stereo unspecified) | 100 (≈ 183 µM) | 16.4 | 250 (≈ 458 µM) | 200 (≈ 367 µM) | 10 | 250 (≈ 458 µM) | 125 (≈ 229 µM) | 100 (≈ 183 µM) | > 1000 | 250 (≈ 458 µM) |
| COC1=CC(=O)C[C@@H](C)[C@]12Oc1c(Cl)c(OC)cc(OC)c1C2=O [GRISEOFULVIN] |  |  | 100 (≈ 283 µM) |  |  |  |  |  | 500 (≈ 1420 µM) |  |
| Cc1ccc2nc(Oc3ccc(C#N)cc3)c(C3C(C#N)=C(N)N(c4ccc(F)c(F)c4)C4=C3C(=O)CCC4)cc2c1 (stereo unspecified) | 200 (≈ 357 µM) | 243 | 500 (≈ 894 µM) | 200 (≈ 357 µM) | 27 | 250 (≈ 447 µM) | 100 (≈ 179 µM) | 200 (≈ 357 µM) | 250 (≈ 447 µM) | 250 (≈ 447 µM) |
| O=C(O)c1cn(C2CC2)c2cc(N3CCNCC3)c(F)cc2c1=O [CIPROFLOXACIN] |  |  |  | 25 (≈ 75.4 µM) |  | 25 (≈ 75.4 µM) |  | 25 (≈ 75.4 µM) |  | 50 (≈ 151 µM) |
| COc1ccc2nc(Oc3ccc(C#N)cc3)c(C3C(C#N)=C(N)N(c4ccc(F)c(F)c4)C4=C3C(=O)CC(C)(C)C4)cc2c1 (stereo unspecified) | 250 (≈ 414 µM) | 153 | > 1000 | 100 (≈ 166 µM) | 24 | 200 (≈ 331 µM) | 250 (≈ 414 µM) | 62.5 (≈ 104 µM) | > 1000 | 250 (≈ 414 µM) |
| CC1(C)CC(=O)C2=C(C1)N(c1cc(F)ccc1F)C(N)=C(C#N)C2c1cc2ccccc2nc1Oc1ccc(C#N)cc1 (stereo unspecified) | 250 (≈ 436 µM) | 84.4 | 1000 (≈ 1740 µM) | 250 (≈ 436 µM) | 21 | 250 (≈ 436 µM) | 200 (≈ 349 µM) | 250 (≈ 436 µM) | 500 (≈ 872 µM) | 100 (≈ 174 µM) |
| N#CC1=C(N)N(c2cccc(C(F)(F)F)c2)C2=C(C(=O)CCC2)C1c1cc2ccccc2nc1Oc1ccc(C#N)cc1 (stereo unspecified) | 100 (≈ 173 µM) | 270 | 1000 (≈ 1730 µM) | 250 (≈ 433 µM) | 52 | 250 (≈ 433 µM) | 250 (≈ 433 µM) | 200 (≈ 346 µM) | 1000 (≈ 1730 µM) | 125 (≈ 216 µM) |
| N#CC1=C(N)N(c2cc(F)ccc2F)C2=C(C(=O)CCC2)C1c1cc2cc(Cl)ccc2nc1Oc1ccc(C#N)cc1 (stereo unspecified) | 200 (≈ 345 µM) | 100 | 1000 (≈ 1720 µM) | 100 (≈ 172 µM) | 84 | 62.5 (≈ 108 µM) | 100 (≈ 172 µM) | 100 (≈ 172 µM) | 250 (≈ 431 µM) | 100 (≈ 172 µM) |
| COc1ccc2nc(Oc3ccc(C#N)cc3)c(C3C(C#N)=C(N)N(c4ccc(F)c(F)c4)C4=C3C(=O)CCC4)cc2c1 (stereo unspecified) | 200 (≈ 347 µM) | 369 | 1000 (≈ 1740 µM) | 250 (≈ 434 µM) | 88 | 500 (≈ 869 µM) | 200 (≈ 347 µM) | 500 (≈ 869 µM) | 1000 (≈ 1740 µM) | 200 (≈ 347 µM) |
| NYSTATIN |  |  | 100 |  |  |  |  |  | 100 |  |
| Cc1ccc2nc(Oc3ccc(C#N)cc3)c(C3C(C#N)=C(N)N(c4cc(F)ccc4F)C4=C3C(=O)CCC4)cc2c1 (stereo unspecified) | 125 (≈ 223 µM) | 239 | > 1000 | 62.5 (≈ 112 µM) | 80 | 50 (≈ 89.4 µM) | 200 (≈ 357 µM) | 100 (≈ 179 µM) | 250 (≈ 447 µM) | 250 (≈ 447 µM) |
| CC1(C)S[C@@H]2[C@H](NC(=O)[C@H](N)c3ccccc3)C(=O)N2[C@H]1C(=O)O [AMPICILLIN] | 250 (≈ 715 µM) |  |  | 100 (≈ 286 µM) |  | 100 (≈ 286 µM) | 250 (≈ 715 µM) | 100 (≈ 286 µM) |  | 100 (≈ 286 µM) |
| COc1ccc2nc(Oc3ccc(C#N)cc3)c(C3C(C#N)=C(N)N(c4cccc(C(F)(F)F)c4)C4=C3C(=O)CC(C)(C)C4)cc2c1 (stereo unspecified) | 250 (≈ 393 µM) | 14.3 | 500 (≈ 787 µM) | 250 (≈ 393 µM) | 62 | 200 (≈ 315 µM) | 500 (≈ 787 µM) | 125 (≈ 197 µM) | 1000 (≈ 1570 µM) | 200 (≈ 315 µM) |
| Cc1ccc2nc(Oc3ccc(C#N)cc3)c(C3C(C#N)=C(N)N(c4cccc(C(F)(F)F)c4)C4=C3C(=O)CCC4)cc2c1 (stereo unspecified) | 200 (≈ 338 µM) | 253 | > 1000 | 100 (≈ 169 µM) | 38 | 250 (≈ 423 µM) | 125 (≈ 211 µM) | 250 (≈ 423 µM) | 250 (≈ 423 µM) | 250 (≈ 423 µM) |
| Cc1ccc2nc(Oc3ccc(C#N)cc3)c(C=O)cc2c1 | 100 (≈ 347 µM) | 16 | 250 (≈ 867 µM) | 125 (≈ 434 µM) | 26 | 125 (≈ 434 µM) | 100 (≈ 347 µM) | 62.5 (≈ 217 µM) | > 1000 | 200 (≈ 694 µM) |
| O=C(N[C@H](CO)[C@H](O)c1ccc([N+](=O)[O-])cc1)C(Cl)Cl [CHLORAMPHENICOL] | 50 (≈ 155 µM) |  |  | 50 (≈ 155 µM) |  | 50 (≈ 155 µM) | 50 (≈ 155 µM) | 50 (≈ 155 µM) |  | 50 (≈ 155 µM) |
| COc1ccc2nc(Oc3ccc(C#N)cc3)c(C3C(C#N)=C(N)N(c4cc(F)ccc4F)C4=C3C(=O)CC(C)(C)C4)cc2c1 (stereo unspecified) | 250 (≈ 414 µM) | 25.4 | > 1000 | 200 (≈ 331 µM) | 54 | 250 (≈ 414 µM) | 200 (≈ 331 µM) | 200 (≈ 331 µM) | > 1000 | 250 (≈ 414 µM) |
| N#Cc1ccc(Oc2nc3ccccc3cc2C=O)cc1 | 200 (≈ 729 µM) | 19.2 | 500 (≈ 1820 µM) | 250 (≈ 911 µM) | 42 | 100 (≈ 365 µM) | 250 (≈ 911 µM) | 100 (≈ 365 µM) | 1000 (≈ 3650 µM) | 250 (≈ 911 µM) |
| COc1ccc2nc(Oc3ccc(C#N)cc3)c(C3C(C#N)=C(N)N(c4cccc(C(F)(F)F)c4)C4=C3C(=O)CCC4)cc2c1 (stereo unspecified) | 200 (≈ 329 µM) | 260 | 1000 (≈ 1650 µM) | 100 (≈ 165 µM) | 23 | 125 (≈ 206 µM) | 500 (≈ 823 µM) | 200 (≈ 329 µM) | 500 (≈ 823 µM) | 125 (≈ 206 µM) |
| CCn1cc(C(=O)O)c(=O)c2cc(F)c(N3CCNCC3)cc21 [NORFLOXACIN] | 100 (≈ 313 µM) |  |  | 10 (≈ 31.3 µM) |  | 10 (≈ 31.3 µM) | 50 (≈ 157 µM) | 10 (≈ 31.3 µM) |  | 10 (≈ 31.3 µM) |
| N#CC1=C(N)N(c2ccc(F)c(F)c2)C2=C(C(=O)CCC2)C1c1cc2ccccc2nc1Oc1ccc(C#N)cc1 (stereo unspecified) | 250 (≈ 458 µM) | 193 | > 1000 | 100 (≈ 183 µM) | 75 | 125 (≈ 229 µM) | 100 (≈ 183 µM) | 100 (≈ 183 µM) | 250 (≈ 458 µM) | 100 (≈ 183 µM) |
| N#Cc1ccc(Oc2nc3ccc(Cl)cc3cc2C=O)cc1 | 125 (≈ 405 µM) | 34.9 | 250 (≈ 810 µM) | 200 (≈ 648 µM) | 61 | 200 (≈ 648 µM) | 125 (≈ 405 µM) | 250 (≈ 810 µM) | > 1000 | 125 (≈ 405 µM) |
| CC1(C)CC(=O)C2=C(C1)N(c1cccc(C(F)(F)F)c1)C(N)=C(C#N)C2c1cc2ccccc2nc1Oc1ccc(C#N)cc1 (stereo unspecified) | 250 (≈ 413 µM) | 20.2 | 1000 (≈ 1650 µM) | 200 (≈ 330 µM) | 45 | 200 (≈ 330 µM) | 200 (≈ 330 µM) | 250 (≈ 413 µM) | 1000 (≈ 1650 µM) | 200 (≈ 330 µM) |
| COc1ccc2nc(Oc3ccc(C#N)cc3)c(C3C(C#N)=C(N)N(c4cc(F)ccc4F)C4=C3C(=O)CCC4)cc2c1 (stereo unspecified) | 200 (≈ 347 µM) | 278 | 1000 (≈ 1740 µM) | 250 (≈ 434 µM) | 35 | 100 (≈ 174 µM) | 125 (≈ 217 µM) | 250 (≈ 434 µM) | 1000 (≈ 1740 µM) | 125 (≈ 217 µM) |
